Measurements published in article PMC8301548 (Clinical and Translational Science, 2021).
≈ marks a conversion by molar mass, not a printed value. Where two headings read alike, the source gives them in different places.

Tests used:
[1] = assay type: in vivo; settings: human, serum, po, 300 mg, 300 mg single oral dose of allopurinol; for Cmax / Vd/F / AUC(0-t): mean ± SE; for Tmax: median (range); for Vd/F: V/F (apparent volume of distribution)
[2] = Tolerability in the clinical study; assay type: in vivo, human; settings: 19 healthy volunteers who completed the study; 300 mg oral allopurinol
Summary of the method: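 Healthy adults aged 18–50 were screened by medical-history questionnaire. Exclusions were HLA‑B*58:01 carriers, interacting medications, liver enzymes or creatinine >1.5× normal range, and abnormal platelet or white-cell counts. […] In one protocol they continued 300 mg once daily, with a final dose on day 6. In the other they received a single dose only.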

serum uric acid (SUA) [3] = settings: cited from earlier work
BCRP = settings: cited from earlier work
[4] = Population PK model of oxypurinol; assay type: in vivo, human; settings: for Kfm (formation rate constant): final PK model
serum uric acid (SUA) [5] = assay type: in vivo, human

Cmax ([1]; genotype (0) CC, n=9) | Cmax ([1]; genotype (1) CA, n=7) | Cmax ([1]; genotype (2) AA, n=3) | Tmax ([1]; genotype (0) CC) | Tmax ([1]; genotype (1) CA) | Tmax ([1]; genotype (2) AA) | Vd/F ([1]; genotype (0) CC) | Vd/F ([1]; genotype (1) CA) | Vd/F ([1]; genotype (2) AA) | Structure (SMILES) | BCRP substrate (BCRP) | further results
1.37 ± 0.13 µg/mL | 1.93 ± 0.617 µg/mL | 1.55 ± 0.453 µg/mL | 1.5 h | 1 h | 2 h | 149 ± 17 L | 160 ± 22.3 L | 148 ± 40.9 L | Oc1ncnc2[nH]ncc12 [Allopurinol, allopurinol] | substrates of BCRP | tolerability [2]: well‐tolerated; patients reaching an acceptable treatment end point (serum uric acid (SUA) [3]): 21%
5.93 ± 0.409 µg/mL | 6.44 ± 0.592 µg/mL | 6.38 ± 1.35 µg/mL | 4 h | 4 h | 6 h | 49.9 ± 4.53 L | 61.9 ± 9.58 L | 56.6 ± 11.6 L | O=c1[nH]c(=O)c2c[nH]nc2[nH]1 [Oxypurinol, oxypurinol] | substrates of BCRP | AUC(0-t) ([1]; AUC0–24, genotype (0) CC): 93.9 ± 8.07 µg·h/mL; AUC(0-t) ([1]; AUC0–24, genotype (1) CA): 93.4 ± 9.99 µg·h/mL; AUC(0-t) ([1]; AUC0–24, genotype (2) AA): 105 ± 20.6 µg·h/mL; θgender(female), covariate effect on V/Fm ([4]; V/Fm=θV/Fm×(1+θgender), estimate (%RSE) [95% CI]): θgender(female) = −0.248 (35.7) [−0.395, −0.067]; Kfm (formation rate constant) ([4]; BSV in parentheses in the text): 0.771 h⁻¹; Kfm (formation rate constant) ([4]; estimate (%RSE) [95% CI]): 0.771 (17.8) [0.535, 1.06] 1/h; lower V/Fm in women compared with men ([4]; final PK/PD model, gender covariate): 24.8%; Vd/F ([4]; male, human, plasma, oral, 300 mg): 57 L; EC50 (serum uric acid (SUA) [5]; Homo sapiens, read-out: C50 (concentration needed to achieve 50% effect)): 2.59 mg/L (≈ 17 µM); Emax (maximum effect) (serum uric acid (SUA) [5]; final PK/PD model, effect on SUA, RSE not given): 1
